Here are results for 1 substance from paper PMC6096382 (Theranostics, 2018).

This assay concerns human sural nerve. The assay is classed as binding. To be noted: topical 100 µM on human nerve sections from multiple patients. The procedure, abridged: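 Human peripheral nerve from nerve-resection patients, cut as 10 µm unfixed sections, humidified 30 min. Test compound in 0.5X HBSS applied topically and incubated 30 min in a humidified chamber. Carboxyfluorescein served as the free-dye control. Sections were washed twice with 0.5X HBSS and once with PBS, then coverslipped and imaged at once on a dissecting scope or confocal (488 nm excitation, 515/25 nm emission, 10x air objective).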

Regarding carboxyfluorescein, the “binding of free dye control to human nerve” value is reported as “only weak non-specific binding”.
